{
  "source": "ChEMBL document CHEMBL4350961",
  "about": "“Discovery of Pyrrolo[3,2- d]pyrimidin-4-one Derivatives as a New Class of Potent and Cell-Active Inhibitors of P300/CBP-Associated Factor Bromodomain” (J Med Chem, 2019)",
  "key": {"[1]": {"target": "Testis-specific serine/threonine-protein kinase 2 (Homo sapiens) (UniProt Q96PF2)", "assay": "Inhibition of recombinant full-length human TSSK2 at 10 uM using KKKVSRSGLYRSPSMPENLNRPR as substrate measured after 40 mins in presence of [gamma33P]ATP by scintillation counting method"}, "[2]": {"target": "Serine/threonine-protein kinase mTOR (Homo sapiens) (UniProt P42345)", "assay": "Inhibition of recombinant full-length human mTOR at 10 uM measured after 40 mins in presence of [gamma33P]ATP by scintillation counting method"}, "[3]": {"target": "Serine/threonine-protein kinase MRCK gamma (Homo sapiens) (UniProt Q6DT37)", "sequence (Q6DT37 whole entry)": "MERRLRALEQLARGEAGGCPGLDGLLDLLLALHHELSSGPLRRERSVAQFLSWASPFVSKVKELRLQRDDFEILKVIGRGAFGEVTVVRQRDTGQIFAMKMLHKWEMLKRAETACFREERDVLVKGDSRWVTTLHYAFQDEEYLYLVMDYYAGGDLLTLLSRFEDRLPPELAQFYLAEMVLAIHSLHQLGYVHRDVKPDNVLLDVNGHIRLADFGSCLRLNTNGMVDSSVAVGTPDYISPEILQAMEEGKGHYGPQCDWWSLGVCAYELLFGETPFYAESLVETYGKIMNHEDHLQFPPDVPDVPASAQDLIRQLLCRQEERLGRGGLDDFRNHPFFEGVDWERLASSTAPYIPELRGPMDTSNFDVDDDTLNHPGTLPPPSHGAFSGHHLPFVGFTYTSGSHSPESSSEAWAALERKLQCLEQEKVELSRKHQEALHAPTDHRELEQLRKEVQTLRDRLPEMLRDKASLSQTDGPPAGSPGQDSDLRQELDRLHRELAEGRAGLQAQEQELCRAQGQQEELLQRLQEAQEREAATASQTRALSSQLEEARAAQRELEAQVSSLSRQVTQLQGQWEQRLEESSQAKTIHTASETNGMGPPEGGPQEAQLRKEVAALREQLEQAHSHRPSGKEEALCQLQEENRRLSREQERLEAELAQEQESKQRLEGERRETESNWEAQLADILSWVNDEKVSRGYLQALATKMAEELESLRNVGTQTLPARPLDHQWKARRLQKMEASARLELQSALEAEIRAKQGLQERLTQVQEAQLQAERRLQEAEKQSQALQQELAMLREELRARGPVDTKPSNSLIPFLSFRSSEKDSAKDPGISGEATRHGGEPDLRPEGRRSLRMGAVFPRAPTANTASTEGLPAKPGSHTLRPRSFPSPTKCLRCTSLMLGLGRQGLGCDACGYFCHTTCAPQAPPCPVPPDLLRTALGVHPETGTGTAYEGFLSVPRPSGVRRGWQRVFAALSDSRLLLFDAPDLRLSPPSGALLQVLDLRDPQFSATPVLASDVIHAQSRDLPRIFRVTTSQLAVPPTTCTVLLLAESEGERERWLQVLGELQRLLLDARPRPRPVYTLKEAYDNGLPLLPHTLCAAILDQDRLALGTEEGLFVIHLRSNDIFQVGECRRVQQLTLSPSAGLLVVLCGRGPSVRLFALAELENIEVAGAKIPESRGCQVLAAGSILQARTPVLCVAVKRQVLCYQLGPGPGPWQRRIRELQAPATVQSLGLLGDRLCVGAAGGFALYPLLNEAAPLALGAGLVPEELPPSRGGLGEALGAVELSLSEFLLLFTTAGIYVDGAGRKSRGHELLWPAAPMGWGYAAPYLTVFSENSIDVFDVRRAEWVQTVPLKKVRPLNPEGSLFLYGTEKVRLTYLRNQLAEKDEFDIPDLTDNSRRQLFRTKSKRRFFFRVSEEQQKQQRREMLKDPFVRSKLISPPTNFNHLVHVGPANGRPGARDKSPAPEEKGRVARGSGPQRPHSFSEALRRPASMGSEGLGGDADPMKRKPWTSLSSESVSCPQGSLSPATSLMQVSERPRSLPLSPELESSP", "assay": "Inhibition of recombinant human MRCKgamma at 10 uM using KKRNRTLTV as substrate measured after 40 mins in presence of [gamma33P]ATP by scintillation counting method"}, "[4]": {"target": "Cyclin-dependent kinase 5/CDK5 activator 1 (Homo sapiens) (UniProt Q00535+Q15078)", "assay": "Inhibition of recombinant full-length human CDK5/p25 at 10 uM using histone H1 as substrate measured after 40 mins in presence of [gamma33P]ATP by scintillation counting method", "type": "protein-complex assay"}, "[5]": {"test_system": "Casein kinase I isoform gamma-3 (Homo sapiens), Q9Y6M4 [UNDEFINED MUTATION]", "assay": "Inhibition of recombinant human CK1gamma3 K91E/R174G/E302D mutant (1 to 330 residues) at 10 uM using KRRRALS(p)VASLPGL as substrate measured after 40 mins in presence of [gamma33P]ATP by scintillation counting method"}, "[6]": {"species_on_record": "Mus musculus", "assay": "Inhibition of recombinant full-length mouse PI3K p110alpha/p85alpha E545K mutant at 10 uM using phosphatidylinositol-4, 5-bisphosphate as substrate measured after 40 mins by HTRF assay"}, "[7]": {"target": "Nucleosome-remodeling factor subunit BPTF (Homo sapiens, UniProt Q12830)", "assay": "Binding affinity to human N-terminal His-tagged FALZ by isothermal titration calorimetry", "outline": "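Bromodomain (His-tag removed by TEV for PCAF and GCN5) in the syringe, ligand in the cell. One 0.4 μL injection, then 19 of 2 μL. Dilution heat subtracted; KD from an independent single-site binding model.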"}, "[8]": {"target": "Serine/threonine-protein kinase 16 (Homo sapiens) (UniProt O75716)", "assay": "Inhibition of human STK16 at 10 uM by radiometric method", "outline": "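Kinase panel of 422 kinases screened by Eurofins KinaseProfiler at a single test-compound concentration of 10 µM.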"}, "[9]": {"target": "Serine/threonine-protein kinase D3 (Homo sapiens) (UniProt O94806)", "assay": "Inhibition of recombinant full-length human PKD3 at 10 uM using KKLRRTLSVA as substrate measured after 40 mins in presence of [gamma33P]ATP by scintillation counting method"}, "[10]": {"target": "cGMP-dependent protein kinase 2 (Homo sapiens) (UniProt Q13237)", "assay": "Inhibition of recombinant full-length human PRKG2 at 10 uM using KKLRRTLSFAEPG as substrate measured after 40 mins in presence of [gamma33P]ATP by scintillation counting method"}, "[11]": {"target": "Transcription initiation factor TFIID subunit 1 (Homo sapiens) (UniProt P21675)", "sequence (P21675 whole entry, the tested form may be a part)": "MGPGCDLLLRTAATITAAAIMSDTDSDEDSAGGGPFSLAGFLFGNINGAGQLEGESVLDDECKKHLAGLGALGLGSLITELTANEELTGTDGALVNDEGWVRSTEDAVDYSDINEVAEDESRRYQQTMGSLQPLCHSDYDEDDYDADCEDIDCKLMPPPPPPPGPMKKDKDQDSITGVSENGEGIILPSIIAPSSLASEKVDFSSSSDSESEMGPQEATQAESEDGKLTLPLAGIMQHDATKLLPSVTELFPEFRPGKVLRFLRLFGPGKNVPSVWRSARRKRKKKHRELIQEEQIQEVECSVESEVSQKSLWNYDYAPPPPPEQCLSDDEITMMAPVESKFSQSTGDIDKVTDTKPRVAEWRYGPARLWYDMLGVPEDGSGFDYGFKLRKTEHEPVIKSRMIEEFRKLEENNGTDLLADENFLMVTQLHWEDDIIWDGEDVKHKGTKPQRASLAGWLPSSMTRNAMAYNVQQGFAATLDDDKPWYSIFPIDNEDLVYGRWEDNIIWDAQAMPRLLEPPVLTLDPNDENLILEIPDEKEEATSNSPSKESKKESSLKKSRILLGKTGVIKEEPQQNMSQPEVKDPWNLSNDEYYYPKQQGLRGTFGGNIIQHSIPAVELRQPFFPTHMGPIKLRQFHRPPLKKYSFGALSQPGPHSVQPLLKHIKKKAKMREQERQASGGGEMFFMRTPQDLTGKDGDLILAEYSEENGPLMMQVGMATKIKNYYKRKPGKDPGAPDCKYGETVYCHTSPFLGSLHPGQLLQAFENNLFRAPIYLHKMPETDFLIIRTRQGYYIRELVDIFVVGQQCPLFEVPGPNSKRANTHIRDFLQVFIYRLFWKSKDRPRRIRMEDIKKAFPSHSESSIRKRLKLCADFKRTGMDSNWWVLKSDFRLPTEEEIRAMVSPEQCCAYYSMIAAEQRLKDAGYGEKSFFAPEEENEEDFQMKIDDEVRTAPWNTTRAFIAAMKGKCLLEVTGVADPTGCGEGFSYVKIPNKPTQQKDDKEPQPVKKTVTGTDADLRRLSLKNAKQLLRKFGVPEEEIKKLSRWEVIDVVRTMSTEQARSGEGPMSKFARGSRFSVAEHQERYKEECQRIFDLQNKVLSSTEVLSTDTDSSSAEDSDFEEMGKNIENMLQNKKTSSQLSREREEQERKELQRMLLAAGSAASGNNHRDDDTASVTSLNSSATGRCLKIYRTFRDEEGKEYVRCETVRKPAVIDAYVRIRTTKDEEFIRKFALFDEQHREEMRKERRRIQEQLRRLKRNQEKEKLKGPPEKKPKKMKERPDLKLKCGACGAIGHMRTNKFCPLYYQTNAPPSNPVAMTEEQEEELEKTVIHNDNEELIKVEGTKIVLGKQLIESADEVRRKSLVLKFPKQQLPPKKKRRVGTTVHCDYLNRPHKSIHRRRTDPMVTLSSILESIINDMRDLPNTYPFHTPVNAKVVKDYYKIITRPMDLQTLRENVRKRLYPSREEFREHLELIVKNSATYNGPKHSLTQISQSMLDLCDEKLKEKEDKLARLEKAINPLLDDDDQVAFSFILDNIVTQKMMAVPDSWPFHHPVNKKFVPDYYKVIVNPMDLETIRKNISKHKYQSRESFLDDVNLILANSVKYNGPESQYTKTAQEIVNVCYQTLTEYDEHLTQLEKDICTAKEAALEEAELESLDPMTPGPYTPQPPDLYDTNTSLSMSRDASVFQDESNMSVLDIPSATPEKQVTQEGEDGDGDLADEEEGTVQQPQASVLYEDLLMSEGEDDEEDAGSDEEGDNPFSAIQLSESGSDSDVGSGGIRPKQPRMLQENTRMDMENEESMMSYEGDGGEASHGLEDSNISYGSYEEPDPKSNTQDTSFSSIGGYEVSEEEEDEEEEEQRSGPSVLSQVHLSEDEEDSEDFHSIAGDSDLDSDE", "assay": "Binding affinity to human partial length TAF1 bromodomain 2 (D1521 to D1656 residues) expressed in bacterial expression system at 1 uM by BROMOscan assay", "outline": "(§1)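 BROMOscan bromodomain cross-screen run by an outside service, compound at 1 µM against 32 recombinant bromodomains. Binding given as percent of control.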"}, "[12]": {"target": "Serine/threonine-protein kinase Nek3 (Homo sapiens) (UniProt P51956)", "sequence (P51956 whole entry)": "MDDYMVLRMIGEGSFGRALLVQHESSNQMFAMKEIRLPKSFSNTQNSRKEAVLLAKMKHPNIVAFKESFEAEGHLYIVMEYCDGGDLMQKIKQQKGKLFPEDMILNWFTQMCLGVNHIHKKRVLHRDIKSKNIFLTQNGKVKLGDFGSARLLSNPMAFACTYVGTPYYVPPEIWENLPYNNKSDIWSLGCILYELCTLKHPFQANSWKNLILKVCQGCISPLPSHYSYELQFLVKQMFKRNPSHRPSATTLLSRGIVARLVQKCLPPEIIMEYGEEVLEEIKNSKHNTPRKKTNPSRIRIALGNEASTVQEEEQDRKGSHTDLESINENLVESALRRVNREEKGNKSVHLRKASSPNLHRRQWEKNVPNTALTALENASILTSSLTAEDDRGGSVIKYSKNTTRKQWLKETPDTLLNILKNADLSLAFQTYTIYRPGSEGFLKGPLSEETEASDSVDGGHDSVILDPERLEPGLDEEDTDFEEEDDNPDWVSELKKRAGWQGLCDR", "assay": "Inhibition of recombinant full-length human NEK3 at 10 uM using myelin basic protein as substrate measured after 40 mins in presence of [gamma33P]ATP by scintillation counting method"}, "[13]": {"target": "MAP kinase-activated protein kinase 3 (Homo sapiens) (UniProt Q16644)", "sequence (Q16644 whole entry, looked up)": "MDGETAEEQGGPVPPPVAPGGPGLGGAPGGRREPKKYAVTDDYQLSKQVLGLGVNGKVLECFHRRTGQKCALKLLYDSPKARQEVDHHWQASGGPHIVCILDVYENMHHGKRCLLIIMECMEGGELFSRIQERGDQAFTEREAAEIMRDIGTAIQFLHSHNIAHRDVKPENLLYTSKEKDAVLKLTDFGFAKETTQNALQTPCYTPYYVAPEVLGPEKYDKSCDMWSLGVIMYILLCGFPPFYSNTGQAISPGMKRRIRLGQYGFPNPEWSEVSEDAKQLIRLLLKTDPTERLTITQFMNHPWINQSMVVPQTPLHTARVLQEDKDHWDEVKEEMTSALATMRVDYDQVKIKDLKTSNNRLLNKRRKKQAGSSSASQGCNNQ", "assay": "Inhibition of recombinant human MAPKAPK3 (2 to end residues) at 10 uM using KKLNRTLSVA as substrate measured after 40 mins in presence of [gamma33P]ATP by scintillation counting method"}, "[14]": {"test_system": "Serine/threonine-protein kinase Sgk1 (Homo sapiens), O00141 [S422D]", "assay": "Inhibition of recombinant human SGK S422D mutant (60 to end residues) at 10 uM using GRPRTSSFAEGKK as substrate measured after 40 mins in presence of [gamma33P]ATP by scintillation counting method"}, "[15]": {"target": "Focal adhesion kinase 1 (Homo sapiens) (UniProt Q05397)", "assay": "Inhibition of recombinant human FAK (411 to 686 residues) at 10 uM using EEEEYEEEEEEYYIIEEEEEEYEEEEEEYYEEEEEEKKKK as substrate measured after 40 mins in presence of [gamma33P]ATP by scintillation counting method"}, "[16]": {"target": "Bromodomain-containing protein 2 (Homo sapiens) (UniProt P25440)", "assay": "Binding affinity to human partial length BRD2 bromodomain 1 long isoform (K71 to N194 residues) expressed in bacterial expression system at 1 uM by BROMOscan assay", "outline": "as §1"}, "[17]": {"target": "Myosin light chain kinase 2, skeletal/cardiac muscle (Homo sapiens) (UniProt Q9H1R3)", "assay": "Inhibition of recombinant full-length human MYLK2 at 10 uM using KKLNRTLSFAEPG as substrate measured after 40 mins in presence of [gamma33P]ATP by scintillation counting method"}, "[18]": {"species_on_record": "Homo sapiens", "assay": "Inhibition of recombinant human BrSK2 S251I mutant (2 to end residues) at 10 uM using KKLNRTLSFAEPG as substrate measured after 40 mins in presence of [gamma33P]ATP by scintillation counting method"}, "[19]": {"target": "Serine/threonine-protein kinase Chk2 (Homo sapiens) (UniProt O96017)", "assay": "Inhibition of recombinant human CHK2 (5 to end residues) at 10 uM using KKKVSRSGLYRSPSMPENLNRPR as substrate measured after 40 mins in presence of [gamma33P]ATP by scintillation counting method"}, "[20]": {"target": "BDNF/NT-3 growth factors receptor (Homo sapiens) (UniProt Q16620)", "sequence (Q16620 32-822 limits assumed)": "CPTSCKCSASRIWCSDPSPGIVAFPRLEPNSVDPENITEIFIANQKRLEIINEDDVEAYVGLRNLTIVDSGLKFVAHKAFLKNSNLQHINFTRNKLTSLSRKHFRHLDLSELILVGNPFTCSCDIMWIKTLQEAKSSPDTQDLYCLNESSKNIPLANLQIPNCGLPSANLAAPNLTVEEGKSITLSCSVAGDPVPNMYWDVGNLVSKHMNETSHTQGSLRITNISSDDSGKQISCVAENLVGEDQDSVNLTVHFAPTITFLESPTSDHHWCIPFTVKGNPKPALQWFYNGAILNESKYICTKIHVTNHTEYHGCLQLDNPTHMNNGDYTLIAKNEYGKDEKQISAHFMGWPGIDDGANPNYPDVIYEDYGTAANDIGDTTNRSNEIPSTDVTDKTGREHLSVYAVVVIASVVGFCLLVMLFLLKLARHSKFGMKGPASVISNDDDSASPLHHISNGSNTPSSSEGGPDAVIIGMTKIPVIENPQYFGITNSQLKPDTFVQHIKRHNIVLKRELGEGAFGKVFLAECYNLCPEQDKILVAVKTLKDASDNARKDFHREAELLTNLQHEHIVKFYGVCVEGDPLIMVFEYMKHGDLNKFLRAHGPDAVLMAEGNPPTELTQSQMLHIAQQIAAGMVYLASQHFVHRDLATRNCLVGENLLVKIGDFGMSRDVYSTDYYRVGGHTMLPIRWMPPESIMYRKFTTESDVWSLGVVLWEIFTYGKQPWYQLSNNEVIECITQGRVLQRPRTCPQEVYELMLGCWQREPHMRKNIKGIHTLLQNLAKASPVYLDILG", "assay": "Inhibition of human TrkB (455 to end residues) using poly(Glu, Tyr) 4:1 as substrate measured after 40 mins in presence of [gamma33P]ATP by scintillation counting method"}, "[21]": {"target": "Ephrin type-A receptor 3 (Homo sapiens) (UniProt P29320)", "assay": "Inhibition of recombinant human EphA3 (578 to end residues) at 10 uM using poly(Glu, Tyr) 4:1 as substrate measured after 40 mins in presence of [gamma33P]ATP by scintillation counting method"}, "[22]": {"target": "Bromodomain adjacent to zinc finger domain protein 2B (Homo sapiens) (UniProt Q9UIF8)", "assay": "Binding affinity to human partial length BAZ2B (S2054 to S2168 residues) expressed in bacterial expression system at 1 uM by BROMOscan assay", "outline": "as §1"}, "[23]": {"test_system": "Receptor tyrosine-protein kinase erbB-2 (Homo sapiens), P04626 [G778D]", "assay": "Inhibition of recombinant human ErbB2 G778D mutant (676 to end residues) at 10 uM using poly (Glu, Tyr) 4:1 as substrate measured after 40 mins in presence of [gamma33P]ATP by scintillation counting method"}},
  "note": "The source made the active and inactive calls. The rule behind the calls is not given here.",
  "data": [
    {"smiles": "CN1C[C@H](Nc2nc3cc[nH]c3c(=O)n2C)C[C@H](c2ccc3c(c2)OCCO3)C1", "values": [
      {"measurement": "inhibition", "setting": "[1]", "value": "inactive"},
      {"measurement": "inhibition", "setting": "[2]", "value": "inactive"},
      {"measurement": "inhibition", "setting": "[3]", "value": "inactive"},
      {"measurement": "inhibition", "setting": "[4]", "value": "inactive"},
      {"measurement": "inhibition", "setting": "[5]", "value": "inactive"},
      {"measurement": "inhibition", "setting": "[6]", "value": "inactive"},
      {"measurement": "Kd", "setting": "[7]", "value": 917, "unit": "nM"},
      {"measurement": "inhibition", "setting": "[8]", "value": "inactive"},
      {"measurement": "inhibition", "setting": "[9]", "value": "inactive"},
      {"measurement": "inhibition", "setting": "[10]", "value": "inactive"},
      {"measurement": "Activity", "setting": "[11]", "value": "inactive"},
      {"measurement": "inhibition", "setting": "[12]", "value": "inactive"},
      {"measurement": "inhibition", "setting": "[13]", "value": "inactive"},
      {"measurement": "inhibition", "setting": "[14]", "value": "inactive"},
      {"measurement": "inhibition", "setting": "[15]", "value": "inactive"},
      {"measurement": "Activity", "setting": "[16]", "value": "inactive"},
      {"measurement": "inhibition", "setting": "[17]", "value": "inactive"},
      {"measurement": "inhibition", "setting": "[18]", "value": "inactive"},
      {"measurement": "inhibition", "setting": "[19]", "value": "inactive"},
      {"measurement": "inhibition", "setting": "[20]", "value": "inactive"},
      {"measurement": "inhibition", "setting": "[21]", "value": "inactive"},
      {"measurement": "Activity", "setting": "[22]", "value": "Active"},
      {"measurement": "inhibition", "setting": "[23]", "value": "inactive"}
    ]}
  ]
}
